Data taken from ChEMBL document CHEMBL4513216, “Probing the Open Global Health Chemical Diversity Library for Multistage-Active Starting Points for Next-Generation Antimalarials” (ACS Infect Dis, 2020).

Assay: Toxicity liver stage against HepG2, at 10uM
Format: cell-based
Parameters: test concentration 10 uM, cell line HepG2-A16-CD81EGFP
Conditions: human, HepG2-A16-CD81EGFP cells; read-out: INHIBITION
Method in brief: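 Uninfected HepG2-A16-CD81EGFP cells, 3 × 10^3 per well, 1536-well, plated on prespotted compound at 10 μM final, parasite-free screening media added to match infected plates; puromycin 10 μM positive, DMSO 0.5% negative; run in parallel with 48 h PbLuc assay at 37 °C, 5% CO2; viability by CellTiter-Glo luminescence, normalized to controls.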

Compound | cytotoxicity at 10 µM [%]
COC(=O)[C@@H]1Cc2[nH]cnc2CN1Cc1cc2ccccc2o1 | 0.994
N#CCCN1CC(O)CN(C(=O)c2cccc(C(F)(F)F)c2)CC1=O (stereo unspecified) | 7.84
O=C(CCCNC(=O)c1cnccn1)Nc1ncc[nH]1 | -41.9
O=S(=O)(c1cccs1)N1CCN(Cc2nc(-c3ccco3)cs2)CC1 | 21.2
O=C(Cc1ccccc1Cl)NCCN1CCC(c2cccs2)CC1 | 6.93
O=C(CN1C(=O)CCC1=O)NCc1nn(C2CCCC2)c2c1CCCC2 | 1.97
c1csc(CN2CCc3nc(N4CCOCC4)nc(NC4CC4)c3C2)n1 | 0.0529
Cn1nnc2c1CCN(S(C)(=O)=O)C2COCC1CC1 (stereo unspecified) | -4.6
c1cncc(-c2ccc3c(c2)CCC32CCNCC2)c1 | -10.3
CC(C)N1c2sc(-c3ccccc3)nc2CC1C(=O)NC1CCCC1 (stereo unspecified) | 10.3
Cc1ccnc(OC[C@@]23CCO[C@@H]2CCN(S(C)(=O)=O)C3)n1 | 9.34
CCOc1cccc2c1OCC(=O)N(c1ccc3c(c1)OCCO3)C2 | 13.1
Oc1nnc(-c2ccccc2)c2sc(N3CCCCC3)nc12 | -1.81
O=c1[nH]nc2c(N3CCOCC3)nccn12 | 9.73
O=c1c2cc3c(cc2nnn1Cc1ccccc1Cl)OCCO3 | 9.32
Cc1nc(NCCCn2cccn2)c2c(n1)c(C)nn2C | 6.64
CCC(=O)N1CCCC(C(=O)c2cnn(-c3ccc(F)cc3)c2N)C1 (stereo unspecified) | 4.57
CCc1noc(CCC(=O)N[C@@H]2CC[C@@H](n3ccnc3C)[C@@H]2O)n1 | -20.5
COc1ccc(CN(C)[C@@H]2CN(C(=O)c3cncs3)C[C@H]2O)cc1 | -12.4
Cc1cnc(N)c(C(=O)C2CCN(C(=O)c3ccccc3F)CC2)c1 | 9.96
CC(=O)N1CC2(CCN(Cc3ccc(Cl)cc3)C2)Cc2ccccc21 (stereo unspecified) | 7.74
CCC(C)(CC(=O)OC)NCc1cc(C)on1 (stereo unspecified) | -1.88
CSC1(CNC(=O)N(C)Cc2ccc(C)s2)CCOCC1 | -46.5

Compound | cytotoxicity at 10 µM [%]
CCc1ccc(O)c(C(=O)N2CCN(CC(=O)N(CC)CC)CC2)c1 | 4.49
O=C(CN1CCc2cncnc2C1)NC(C1CC1)C1CC1 | -5.42
COCC(=O)N[C@H](C(=O)NC(C)c1cc(C)ccc1C)C(C)C (stereo partly specified) | 0.341
O=C(Nc1cccnc1)NC1CCN(c2ccccc2OC(F)F)C1 (stereo unspecified) | 12.1
CN1CCOC(CNC(=O)C2(c3ccccc3)CCC2)C1 (stereo unspecified) | 6.17
Cc1c(NC(C)C(C)C)cccc1C(=O)NCc1nccn1C (stereo unspecified) | -5.99
N#Cc1ccc(CN2CCCN(CCCn3cncn3)CC2)cc1 | -2.89
COc1ccc(C(O)CN2CC(n3cc(C)cn3)C2)cc1 (stereo unspecified) | 4.52
CCN(CC)S(=O)(=O)N1CCCN(CC(=O)NC(C)C)CC1 | 2.75
Cc1ccc(C2CN(c3nnc(C(F)F)s3)CCO2)c(C)c1 (stereo unspecified) | 3.28
O=C(CC1CN(Cc2ccccc2)CCO1)NCCN1CCOCC1 (stereo unspecified) | 6.67
N#Cc1ccc(C(=O)NS(=O)(=O)c2ccc(C#N)c(Cl)c2)cc1 | 5.44
CCN(Cc1ccoc1)C(=O)NC1CCN(CC=C(C)C)CC1 | -3.89
CC(=O)N1Cc2ccccc2CC1C(=O)Nc1cc(C)ccn1 (stereo unspecified) | -4.5
Cc1nn(-c2ccccc2)nc1C(=O)NCC(c1ccsc1)N(C)C (stereo unspecified) | -22.3
Cc1cc(N)nc(SC2CCN(c3ccccc3F)C2=O)n1 (stereo unspecified) | -9.51
O=C(NC1(c2nccs2)CCCC1)c1[nH]nc(C2CC2)c1Cl | -24.6
Cc1nc(CNC(=O)NC2CCN(c3cccc(Cl)c3)C2)no1 (stereo unspecified) | 0.636
CC(C)(C)OC(=O)N1CCCN1C(=O)c1cccc2cc[nH]c12 | 2.84
Cc1cc(CN(CCCO)c2ccccc2)on1 | -4.91
COCCC1(CNC(=O)Nc2ccnc(C)c2)CCCC1 | 2.12
OC(CN1CCN(CCOCC(F)(F)F)CC1)c1ccccc1 (stereo unspecified) | -7.99
CCCn1nccc1NC(=O)c1ccc(Cl)c(N2CCNC2=O)c1 | -5.07

Compound | cytotoxicity at 10 µM [%]
CCC(Nc1ccc(CCN2CCCCC2)cc1)C(N)=O (stereo unspecified) | 4.47
NC1CCCN(Cc2cccc(C(F)(F)F)c2)C1=O (stereo unspecified) | 5.85
CC(CNC(=O)c1cnc[nH]1)Oc1ccccc1Br (stereo unspecified) | 2.74
CS(=O)(=O)Cc1nc(CN2CCc3ccccc3CC2)cs1 | -7.73
Cc1ccc(C)c(C(=O)CN2C(=O)c3ccccc3CS2(=O)=O)c1 | -8.42
CNc1cc(N2CCCC2CNCc2ccc(Cl)o2)ncn1 (stereo unspecified) | -11.6
CCOC1CCC2(CCN(C(=O)c3csnn3)CC2)c2ccccc21 (stereo unspecified) | -1.58
O=C(c1ccoc1)N1CCn2cnc(COCC3CC3)c2C1 | -71.9
CCn1nc(CC(C)C)cc1C(=O)N1CC(c2ccncc2)C1 | -6.38
Cc1nc2[nH]cc(C(=O)N3CCCCC3c3ccc(F)cc3)c(=O)n2n1 (stereo unspecified) | 3.63
COc1cccc2c1OCC(Cc1cc(C(=O)N3CCCC3)ccn1)C2 (stereo unspecified) | 5.15
c1ccc(-c2nnc(N3CCCC4(CCOC4)C3)s2)cc1 (stereo unspecified) | -2.37
Cc1nc(CN(C)Cc2nc(-c3sccc3C)oc2C)no1 | -0.205
CN(Cc1ccc(CCC(C)(C)O)cc1)Cc1cccnc1 | 15
CCN(CC)C(=O)[C@@H]1C[C@H](N)CN1c1nnc(-c2ccccc2)s1 | -51.7
CC(C)N(CCO)C(=O)C1CCC(=O)N(CCc2cccc(F)c2)C1 (stereo unspecified) | -6.95
c1ccc(NCCn2cc(C3CCCNC3)nn2)cc1 (stereo unspecified) | 5.44
Cc1ncc2c(c1CNC(=O)C1(C)CCCO1)CCNC2 (stereo unspecified) | -45.6
Cc1cc(C2CCC2)nc(NCC(C)(C)N2CCCC2)n1 | -0.21
CN(CCNC(=O)c1cnc(-c2ccccc2)nc1)S(C)(=O)=O | 4.3
CCCn1ccnc1CN1CCCC1c1ccccn1 (stereo unspecified) | -7.25
Cc1ccc(C(=O)N2CC(c3cccnc3)C2)cc1N1CCNC1=O | -4.57
CC1=NN(CC(=O)N2CC[C@@H]3[C@@H](CCC(=O)N3CC(C)C)C2)CC1 | 0.88

Compound | cytotoxicity at 10 µM [%]
CCC(C(=O)NCCc1nc(C)cc(C(F)(F)F)n1)n1cccn1 (stereo unspecified) | -9.77
CSCCCNc1ncnc2cccc(F)c12 | 0.721
CCc1ccccc1OCCN1C[C@@H](NS(C)(=O)=O)[C@H](C(C)C)C1 | -47.5
Cn1ccnc1CN1CCN(CC2CC2)[C@@H]2CS(=O)(=O)C[C@@H]21 | 1.02
Nc1ccc(CC2COc3ccccc3C2)cn1 (stereo unspecified) | 0.541
CCC[C@H]1CN(c2nccc(OC)n2)C[C@@H]1NS(=O)(=O)N(C)C | -140
Cc1ccccc1N1CCN(C(=O)CC(C)C)CC1 | -1.26
NC(=O)C1CCN(C(=O)c2cc(S(=O)(=O)N3CCCCC3)cs2)CC1 | -45.1
CN(C)C(=O)c1ccc(C2CCCN2C(=O)CCC2=NNC(=O)CC2)s1 (stereo unspecified) | 9.19
CCn1nc(C)c(CCN2CC3(CCOC3)CCC2=O)c1C (stereo unspecified) | -118
O=C(Cc1ccsc1)N1CCC(Cn2cc(CCO)nn2)CC1 | 1.67
CCNc1ncc(C(=O)NCCc2csc(-c3ncccn3)n2)cn1 | 19.9
COc1cc(C)sc1C(=O)N1CC(c2cccnc2)C1 | -8.97
CC1CN(C)CCN1C(=O)c1ccn(-c2ccc(F)cc2)n1 (stereo unspecified) | -5.3
CCN(CC)Cc1ccc(C(=O)N2CCCC2c2cnn(C)c2)o1 (stereo unspecified) | 3.51
CCOCCCn1c(NC(=O)c2cnc(C)s2)nc2ccccc21 | -30
NC(=O)C1CCN(C(=O)c2ccc(OCc3cscn3)cc2)CC1 | -10.6
CN(C)C(=O)C1CCN(Cc2csc(C(C)(C)C)n2)CC1 | -23
CC(Cn1cccn1)NCc1ccc(OCc2ccncc2)cc1 (stereo unspecified) | -29.9
CC(C)Oc1ccccc1NC(=O)N1CCC(n2cncn2)CC1 | -3.67
CC(c1nc(C2CC2)no1)N1CCN(Cc2ccc(C#N)cc2)CC1 (stereo unspecified) | 3.71
CC(NC(=O)NCCNc1ncccn1)c1cccs1 (stereo unspecified) | -0.447
CC1CN(Cc2nccn2C)CCN1c1ccc2nncn2n1 (stereo unspecified) | -8.52

Compound | cytotoxicity at 10 µM [%]
NC(=O)c1cc(C2CCCN(C(=O)CCc3ccsc3)C2)n[nH]1 (stereo unspecified) | -5.79
Cc1cnn(CCNCC(=O)NCCOc2ccccc2)c1 | -14
O=C(CN1CCCC1Cn1cncn1)NCCc1c(F)cccc1F (stereo unspecified) | -6.24
CN(Cc1ccccc1)CC(O)Cn1cnc2ccsc2c1=O (stereo unspecified) | -2.89
Cc1cc(NC(=O)CCN2CCCC2Cn2cncn2)no1 (stereo unspecified) | 4.26
CC(=O)Nc1ccc(S(=O)(=O)NC(=O)CCC2CCCO2)cc1 (stereo unspecified) | -5.11
Cc1c(C)n(CC(O)CN2CCOCC2)c2c(Cl)cccc12 (stereo unspecified) | 0.829
Cn1cncc1C(=O)N1C[C@@H]2CCN(c3cnccn3)C[C@@H]2C1 | -96.6
CC(C)CC(=O)N1CCC2(CC1)COCCN2Cc1ccc(F)cc1 | -77.1
Cc1noc(C)c1CN1CCc2ncc(CN(C)C)n2CC1 | 8.46
CCO[C@@H]1C[C@H]2CN(S(=O)(=O)c3cccs3)CCN2C1 | 8.52
O=C(C[C@@H]1COC[C@H]2CN(C3CCCC3)C[C@@H]12)N1CCCCO1 | 7.92
Cc1nnc(N2CCCC3(CN(Cc4ccc(F)cc4)CCO3)C2)o1 (stereo unspecified) | -6.63
COCC1c2c(cnn2C)CCN1C(=O)c1cscn1 (stereo unspecified) | -101
COc1ccc(CN2CCCn3cnc(COC(C)C)c3C2)cc1 | -74.9
CN(C)S(=O)(=O)N1CC[C@]2(C[C@H](OCc3ccccn3)CO2)C1 | 11.6
c1coc(COCc2ncn3c2CN(Cc2cccs2)CCC3)c1 | -76.2
CCCC(=O)N1CC[C@@H]2[C@H](CC1)N(Cc1cccc(C)n1)CCS2(=O)=O | -2.88
CCn1c(Cn2cncn2)nnc1C1CCN(CC2[C@H]3CNC[C@@H]23)CC1 (stereo partly specified) | 6.77
